ChEMBL document CHEMBL4257585, “Structure-Activity Relationships of Photoswitchable Diarylethene-Based β-Hairpin Peptides as Membranolytic Antimicrobial and Anticancer Agents” (J Med Chem, 2018)
≈ marks a conversion by molar mass, not a printed value. Non-standard residues stand in square brackets, D forms with d. Residues, ends and D or L forms follow the SMILES beside them. Orn = NCCC[C@H](N)C(=O)O

Experiments:
Bacillus subtilis = assay: Antimicrobial activity against Bacillus subtilis DSM 347 after 22 hrs by resazurin dye based spectrophotometry; assay type: functional; conditions: DSM 347, 22 h
Outline: (§1)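 2-fold broth microdilution in Mueller–Hinton medium; peptide stocks 1024 μg/mL in 50% ethanol. Exponential-phase cultures diluted to OD550 0.2, then 1:100 (B. subtilis) or 1:1000 (E. coli), giving 5 × 10^5 CFU/mL per well. Incubated 22 h, 37 °C, static; then resazurin (0.2 mg/mL solution) added for 2 h at 37 °C, read visually and spectrophotometrically. Tested in both photoforms.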

Escherichia coli = assay: Antimicrobial activity against Escherichia coli DSM 1103 after 22 hrs by resazurin dye based spectrophotometry; assay type: functional; conditions: DSM 1103, 22 h; outline: as §1
HeLa = assay: Cytotoxicity against human HeLa cells assessed as reduction in cell viability after 24 hrs by MTT assay; assay type: functional, cell-based
Outline: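 HeLa cells seeded at about 5 × 10^4 cells/mL in DMEM with 10% FBS, 2 mM glutamine, gentamicin; 24 h adaptation (37 °C, 5% CO2), then 24 h peptide exposure. MTT 4 h, formazan in DMSO read at 570 nm. 2-fold series 256–0.5 (open) or 512–1 μg/mL (closed), four repetitions; IC50 extrapolated from killing curves. Closed form handled in dim light.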

[1] = Hemolytic activity against human RBC assessed as hemolysis after 30 mins by colorimetric method; assay type: ADME, cell-based, Erythrocyte; conditions: human red blood cells (erythrocytes)
Outline: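 Human erythrocytes washed twice in isotonic 172 mM Tris-HCl, pH 7.6; peptides dissolved in DMSO, diluted in buffer, two independent 10-step 2-fold series from 256 or 192 μg/mL. HC50 extrapolated as 50% hemolysis concentration.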

[2] = Therapeutic index, ratio of HC50 for human RBC to MIC for Escherichia coli DSM 1103; assay type: toxicity; conditions: human red blood cells versus Escherichia coli DSM 1103
Outline: (§2)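 Ratio of HC50 (RBC) to HeLa IC50 or to MIC against B. subtilis or E. coli; values measured in mg/mL and recalculated to μM, 2-fold dilution without curve fitting, accuracy within a factor of 2.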

[3] = Therapeutic index, ratio of HC50 for human RBC to MIC for Bacillus subtilis DSM 347; assay type: toxicity; conditions: human red blood cells versus Bacillus subtilis DSM 347; outline: as §2
[4] = Selective ratio of HC50 for human RBC to IC50 for human HeLa cells; assay type: toxicity; conditions: human red blood cells versus HeLa cells; outline: as §2

MIC (Bacillus subtilis) | MIC (Escherichia coli) | SMILES | IC50 (HeLa) | HC50 at 0.5 h [1] | selectivity ratio [2] | selectivity ratio [3] | selectivity ratio [4]
1 µM (≈ 1.57 µg/mL) | 21 µM (≈ 32.9 µg/mL) | Cc1sc2cc1C1=C(CCC1)c1cc(sc1C)C(=O)[C@H]1CCCN1C(=O)[C@H](CCCCN)NC(=O)[C@H](CC(C)C)NC(=O)[C@H](CCCCN)NC(=O)[C@H](C(C)C)NC(=O)[C@@H]1CCCN1C(=O)[C@@H](Cc1ccccc1)NC(=O)[C@H](CC(C)C)NC(=O)[C@H](CCCCN)NC(=O)[C@H](C(C)C)NC(=O)[C@H](CCCCN)NC2=O | 41 µM | 4 µM | 0.2 | 4 | 0.1
4 µM (≈ 5.52 µg/mL) | 92 µM (≈ 127 µg/mL) | Cc1sc2cc1C1=C(CCC1)c1cc(sc1C)C(=O)[C@H]1CCCN1C(=O)[C@H](Cc1ccc(O)cc1)NC(=O)[C@H](CCCN)NC(=O)[C@H](C(C)C)NC(=O)[C@@H]1CCCN1C(=O)[C@@H](Cc1ccccc1)NC(=O)[C@H](Cc1ccc(O)cc1)NC(=O)[C@H](CCCN)NC(=O)[C@H](C(C)C)NC2=O | 23 µM | 4 µM |  | 1 | 0.2
 |  | CC(C)C[C@@H]1NC(=O)[C@H](CCCN)NC(=O)[C@H](C(C)C)NC(=O)[C@@H]2CCCN2C(=O)[C@@H](Cc2ccccc2)NC(=O)[C@H](CC(C)C)NC(=O)[C@H](CCCN)NC(=O)[C@H](C(C)C)NC(=O)[C@@H]2CCCN2C(=O)[C@@H](Cc2ccccc2)NC1=O (cyclo(V[Orn]L[dF]PV[Orn]L[dF]P)) [listing 1 of 2 here] | 3.5 µM | 10.5 µM |  |  | 
12 µM (≈ 15.8 µg/mL) | 195 µM (≈ 256 µg/mL) | CC(C)[C@@H]1NC(=O)[C@H](CCCN)NC(=O)[C@H]([C@H](O)C(C)C)NC(=O)C2=CC3=C4CCCC4=C4C=C(S[C@]4(C)[C@@]3(C)S2)C(=O)[C@H]2CCCN2C(=O)[C@H](C(C)C)NC(=O)[C@H](CCCN)NC(=O)[C@H]([C@H](O)C(C)C)NC(=O)[C@@H]2CCCN2C(=O)[C@@H](Cc2ccccc2)NC1=O | 293 µM | 160 µM | 0.8 | 13.3 | 0.5
3 µM (≈ 4.09 µg/mL) | 35 µM (≈ 47.8 µg/mL) | Cc1sc2cc1C1=C(CCC1)c1cc(sc1C)C(=O)[C@H]1CCCN1C(=O)[C@H](CC(C)C)NC(=O)[C@H](CCCNC(=N)N)NC(=O)[C@H](C(C)C)NC(=O)[C@@H]1CCCN1C(=O)[C@@H](Cc1ccccc1)NC(=O)[C@H](CC(C)C)NC(=O)[C@H](CCCNC(=N)N)NC(=O)[C@H](C(C)C)NC2=O | 4 µM | 2 µM | 0.1 | 0.7 | 0.5
6 µM (≈ 8.19 µg/mL) | 94 µM (≈ 128 µg/mL) | CC(C)C[C@@H]1NC(=O)[C@H](CCCNC(=N)N)NC(=O)[C@H](C(C)C)NC(=O)C2=CC3=C4CCCC4=C4C=C(S[C@]4(C)[C@@]3(C)S2)C(=O)[C@H]2CCCN2C(=O)[C@H](CC(C)C)NC(=O)[C@H](CCCNC(=N)N)NC(=O)[C@H](C(C)C)NC(=O)[C@@H]2CCCN2C(=O)[C@@H](Cc2ccccc2)NC1=O | 35 µM | 10 µM | 0.1 | 1.7 | 0.3
3 µM (≈ 4.44 µg/mL) | 8 µM (≈ 11.8 µg/mL) | C[C@]12SC3=CC1=C1CCCC1=C1C=C(S[C@@]12C)C(=O)[C@H]1CCCN1C(=O)[C@H](CCCCN)NC(=O)[C@H](C12CC4CC(CC(C4)C1)C2)NC(=O)[C@H](CCCN)NC(=O)[C@@H]1CCCN1C(=O)[C@@H](Cc1ccccc1)NC(=O)[C@H](CCCN)NC(=O)[C@H](C12CC4CC(CC(C4)C1)C2)NC(=O)[C@H](CCCN)NC3=O | 11 µM | 1 µM | 0.1 | 0.3 | 0.1
2 µM (≈ 2.91 µg/mL) | 13 µM (≈ 18.9 µg/mL) | C[C@@H](O)[C@@H]1NC(=O)[C@H](C23CC4CC(CC(C4)C2)C3)NC(=O)[C@H](CCCN)NC(=O)[C@@H]2CCCN2C(=O)[C@@H](Cc2ccccc2)NC(=O)[C@H](CCCN)NC(=O)[C@H](C23CC4CC(CC(C4)C2)C3)NC(=O)[C@H](CCCN)NC(=O)C2=CC3=C4CCCC4=C4C=C(S[C@]4(C)[C@@]3(C)S2)C(=O)[C@H]2CCCN2C1=O | 11 µM | 13 µM | 0.1 | 6.5 | 1.2
3 µM (≈ 4.06 µg/mL) | 47 µM (≈ 63.6 µg/mL) | Cc1sc2cc1C1=C(CCC1)c1cc(sc1C)C(=O)[C@H]1CCCN1C(=O)[C@H](CC(C)C)NC(=O)[C@H](CCCCN)NC(=O)[C@H](C(C)C)NC(=O)[C@H](CCCCN)N(C)C(=O)[C@@H](Cc1ccccc1)NC(=O)[C@H](CC(C)C)NC(=O)[C@H](CCCCN)NC(=O)[C@H](C(C)C)NC2=O | 3 µM | 4 µM | 0.1 | 1.3 | 1.3
1 µM (≈ 2.68 µg/mL) | 23 µM (≈ 61.7 µg/mL) | Cc1sc2cc1C1=C(CCC1)c1cc(sc1C)C(=O)[C@H]1CCCN1C(=O)[C@H](C(C)C)NC(=O)[C@H](CCCN)NC(=O)[C@H](C(C)C)NC(=O)[C@@H]1CCCN1C(=O)[C@@H](Cc1ccccc1)NC(=O)[C@H](C(C)C)NC(=O)[C@H](CCCN)NC(=O)[C@H](CCCn1cc(COCc3cn(CCC[C@@H]4NC(=O)c5cc(c(C)s5)C5=C(CCC5)c5cc(sc5C)C(=O)[C@H]5CCCN5C(=O)[C@H](C(C)C)NC(=O)[C@H](CCCN)NC(=O)[C@H](C(C)C)NC(=O)[C@@H]5CCCN5C(=O)[C@@H](Cc5ccccc5)NC(=O)[C@H](C(C)C)NC(=O)[C@H](CCCN)NC4=O)nn3)nn1)NC2=O | 23 µM | 1 µM |  | 1 | 
3 µM (≈ 8.32 µg/mL) | 48 µM (≈ 133 µg/mL) | Cc1sc2cc1C1=C(CCC1)c1cc(sc1C)C(=O)[C@H]1CCCN1C(=O)[C@H](C(C)C)NC(=O)[C@H](CCCN)NC(=O)[C@H](C(C)C)NC(=O)[C@H](CCCn1cc(COCc3cn(CCC[C@H]4C(=O)N[C@@H](C(C)C)C(=O)N[C@@H](CCCN)C(=O)N[C@@H](C(C)C)C(=O)N5CCC[C@@H]5C(=O)c5cc(c(C)s5)C5=C(CCC5)c5cc(sc5C)C(=O)N[C@@H]([C@H](O)C(C)C)C(=O)N[C@@H](CCCN)C(=O)N[C@@H](C(C)C)C(=O)N[C@H](Cc5ccccc5)C(=O)N4C)nn3)nn1)N(C)C(=O)[C@@H](Cc1ccccc1)NC(=O)[C@H](C(C)C)NC(=O)[C@H](CCCN)NC(=O)[C@H]([C@H](O)C(C)C)NC2=O | 24 µM | 1 µM |  | 0.3 | 

SMILES | MIC (Bacillus subtilis) | MIC (Escherichia coli) | IC50 (HeLa) | HC50 at 0.5 h [1] | selectivity ratio [2] | selectivity ratio [3] | selectivity ratio [4]
Cc1sc2cc1C1=C(CCC1)c1cc(sc1C)C(=O)[C@H]1CCCN1C(=O)[C@H](C(C)C)NC(=O)[C@H](CCCN)NC(=O)[C@H](C(C)C)NC(=O)[C@@H]1CCCN1C(=O)[C@@H](Cc1ccccc1)NC(=O)[C@H](C(C)C)NC(=O)[C@H](CCCN)NC(=O)[C@H]([C@H](O)C(C)C)NC2=O | 2 µM (≈ 2.57 µg/mL) | 100 µM (≈ 128 µg/mL) | 25 µM | 56 µM | 0.6 | 28 | 2.2
CC(C)C[C@@H]1NC(=O)[C@H](CCCN)NC(=O)[C@H](C(C)C)NC(=O)[C@@H]2CCCN2C(=O)[C@@H](Cc2ccccc2)NC(=O)[C@H](CC(C)C)NC(=O)[C@H](CCCN)NC(=O)[C@H](C(C)C)NC(=O)[C@@H]2CCCN2C(=O)[C@@H](Cc2ccccc2)NC1=O (cyclo(V[Orn]L[dF]PV[Orn]L[dF]P)) [listing 2 of 2 here] | 1.8 µM (≈ 2.05 µg/mL) | 28 µM (≈ 32 µg/mL) |  |  |  |  | 
CCCCN1C(=O)[C@@H](Cc2ccccc2)NC(=O)[C@H](CC(C)C)NC(=O)[C@H](CCCN)NC(=O)[C@H]([C@@H](C)CC)NC(=O)c2cc(c(C)s2)C2=C(CCC2)c2cc(sc2C)C(=O)[C@H]2CCCN2C(=O)[C@H](CC(C)C)NC(=O)[C@H](CCCN)NC(=O)[C@H]([C@@H](C)CC)NC(=O)[C@@H]1CC(C)C | 12 µM (≈ 16.6 µg/mL) | 93 µM (≈ 128 µg/mL) | 4 µM | 3 µM |  | 0.3 | 0.8
CC[C@H](C)[C@@H]1NC(=O)c2cc(c(C)s2)C2=C(CCC2)c2cc(sc2C)C(=O)[C@H]2CCCN2C(=O)[C@H]([C@@H](C)CC)NC(=O)[C@H](CCCN)NC(=O)[C@H](CC(C)C)NC(=O)[C@H](CC(C)C)N(C)C(=O)[C@@H](Cc2ccccc2)NC(=O)[C@H]([C@@H](C)CC)NC(=O)[C@H](CCCN)NC1=O | 2 µM (≈ 2.68 µg/mL) | 96 µM (≈ 129 µg/mL) | 3 µM | 3 µM |  | 1.5 | 1
Cc1sc2cc1C1=C(CCC1)c1cc(sc1C)C(=O)[C@H]1CCCN1C(=O)[C@H](CC(C)C)NC(=O)[C@H](CCCCN)NC(=O)[C@H](C(C)C)NC(=O)[C@H](CCCCN)NC(=O)[C@H](CC(C)C)NC(=O)[C@@H]1CCCN1C(=O)[C@@H](Cc1ccccc1)NC(=O)[C@H](C(C)C)NC(=O)[C@H](CCCCN)NC(=O)[C@H](CC(C)C)NC(=O)[C@H](CCCCN)NC(=O)[C@H](C(C)C)NC2=O | 9 µM (≈ 16 µg/mL) | 36 µM (≈ 64 µg/mL) | 5 µM | < 1 µM |  | 0.1 | 0.2
